Data on eleven compounds can be found in PMC11382098 (RSC Advances, 2024).

The first data set concerns Hs68 (human foreskin fibroblast) cells. The data set is described as follows: In vitro cytotoxicity. In kind it is cell-based. As to conditions: Hs68, read-out: IC50 (concentration necessary for 50% inhibition), Hs68 cells. The gist of the method:
(§1)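 Cells grown in DMEM with 10% FBS, penicillin/streptomycin, L-glutamine and 1 mM sodium pyruvate at 37 °C, 5% CO2. Seeded at 3 × 10^3 cells/well for 24 h, then exposed 72 h to test compound at 6.25, 12.5, 25, 50 and 100 μM; 5-FU as positive control. MTT 0.5 mg mL−1 for 3 h at 37 °C; formazan dissolved in DMSO, read at A570. Untreated cells set as 100% viability; IC50 given as mean ±SD, n = 3.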
For `O=c1[nH]cc(F)c(=O)[nH]1` [5-FU, 5-Fluorouracil], the IC50 was determined as 3.08 ± 0.4 µM.

The subject of another data set is human non-small-cell lung cancer cells (A549). Kind of data set: In vitro cytotoxicity. It counts as cell-based.
Conditions: not given
In short, it runs like this: as §1
For `Brc1ccc2nc(/C=C/c3ccco3)c(/C=C/c3ccco3)nc2c1` [Compound 4a, 6-Bromo-2,3-bis[(E)-2-(furan-2-yl)vinyl]quinoxaline], the “Cytotoxic activity against A549 cells (in words)” value (“Cytotoxic activity” below) is reported as “exhibited cytotoxic activities”.

Regarding `Brc1ccc2nc(/C=C/c3cccs3)c(/C=C/c3cccs3)nc2c1` [Compound 4b, 6-Bromo-2,3-bis[(E)-2-(thiophen-2-yl)vinyl]quinoxaline], the “Cytotoxic activity” value was “exhibited cytotoxic activities”.

Regarding `COc1ccccc1/C=C/c1nc2ccc(Br)cc2nc1/C=C/c1ccccc1OC` [Compound 4e, 6-Bromo-2,3-bis[(E)-2-methoxystyryl]quinoxaline], the “Cytotoxic activity” value was “exhibited cytotoxic activities”.

On to `Clc1cccc(/C=C/c2nc3ccc(Br)cc3nc2/C=C/c2cccc(Cl)c2)c1` [Compound 4g, 6-Bromo-2,3-bis[(E)-3-chlorostyryl]quinoxaline], for which the “Cytotoxic activity” value is “exhibited cytotoxic activities”.

As for `COc1ccc(/C=C/c2nc3ccc(Br)cc3nc2/C=C/c2ccc(OC)cc2)cc1` [Compound 4l, 6-Bromo-2,3-bis[(E)-4-methoxystyryl]quinoxaline], the “Cytotoxic activity” value is given as “exhibited cytotoxic activities”.

Turning to `O=[N+]([O-])c1ccc2nc(/C=C/c3cccc(Cl)c3)c(/C=C/c3cccc(Cl)c3)nc2c1` [Compound 5g, 2,3-Bis[(E)-3-chlorostyryl]-6-nitroquinoxaline], the “Cytotoxic activity” value is “exhibited cytotoxic activities”.

Test system in another data set: not listed separately
The data set is described as follows: Solubility observation. As to conditions: compounds with two nitro groups. In kind it is physicochemical.
Take `O=[N+]([O-])c1cccc(/C=C/c2nc3ccc(Br)cc3nc2/C=C/c2cccc([N+](=O)[O-])c2)c1` [Compound 4f, 6-Bromo-2,3-bis[(E)-3-nitrostyryl]quinoxaline]: the “Solubility (in words)” value is recorded as “reduced the solubility”.

`O=[N+]([O-])c1ccc(/C=C/c2nc3ccc(Br)cc3nc2/C=C/c2ccc([N+](=O)[O-])cc2)cc1` [Compound 4k, 6-Bromo-2,3-bis[(E)-4-nitrostyryl]quinoxaline]: the “Solubility (in words)” value is given as “reduced the solubility”.

For the compound `O=[N+]([O-])c1cccc(/C=C/c2nc3ccc([N+](=O)[O-])cc3nc2/C=C/c2cccc([N+](=O)[O-])c2)c1` [Compound 5f, 6-Nitro-2,3-bis[(E)-3-nitrostyryl]quinoxaline], the “Solubility (in words)” value was “reduced the solubility”.

Turning to `O=[N+]([O-])c1ccc(/C=C/c2nc3ccc([N+](=O)[O-])cc3nc2/C=C/c2ccc([N+](=O)[O-])cc2)cc1` [Compound 5k, 6-Nitro-2,3-bis[(E)-4-nitrostyryl]quinoxaline], the “Solubility (in words)” value is reported as “reduced the solubility”.
